HKDC1 inh: HKDC1 hexokinase inhibitors, primary screen, biochemical, fluorescence, uHTS. Q2TB90. recombinant HKDC1, G6PDH/diaphorase resazurin coupled fluorescence. inhibition, % at 20 µM. 340,000 tested, 0.16% active;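 active = inhibition above about 35% when tested at 20 µM, limit read from the data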;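 also: plate controls were DMSO wells with enzyme for no effect and DMSO wells lacking enzyme for full effect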
Target sequence (Q2TB90 whole entry, looked up): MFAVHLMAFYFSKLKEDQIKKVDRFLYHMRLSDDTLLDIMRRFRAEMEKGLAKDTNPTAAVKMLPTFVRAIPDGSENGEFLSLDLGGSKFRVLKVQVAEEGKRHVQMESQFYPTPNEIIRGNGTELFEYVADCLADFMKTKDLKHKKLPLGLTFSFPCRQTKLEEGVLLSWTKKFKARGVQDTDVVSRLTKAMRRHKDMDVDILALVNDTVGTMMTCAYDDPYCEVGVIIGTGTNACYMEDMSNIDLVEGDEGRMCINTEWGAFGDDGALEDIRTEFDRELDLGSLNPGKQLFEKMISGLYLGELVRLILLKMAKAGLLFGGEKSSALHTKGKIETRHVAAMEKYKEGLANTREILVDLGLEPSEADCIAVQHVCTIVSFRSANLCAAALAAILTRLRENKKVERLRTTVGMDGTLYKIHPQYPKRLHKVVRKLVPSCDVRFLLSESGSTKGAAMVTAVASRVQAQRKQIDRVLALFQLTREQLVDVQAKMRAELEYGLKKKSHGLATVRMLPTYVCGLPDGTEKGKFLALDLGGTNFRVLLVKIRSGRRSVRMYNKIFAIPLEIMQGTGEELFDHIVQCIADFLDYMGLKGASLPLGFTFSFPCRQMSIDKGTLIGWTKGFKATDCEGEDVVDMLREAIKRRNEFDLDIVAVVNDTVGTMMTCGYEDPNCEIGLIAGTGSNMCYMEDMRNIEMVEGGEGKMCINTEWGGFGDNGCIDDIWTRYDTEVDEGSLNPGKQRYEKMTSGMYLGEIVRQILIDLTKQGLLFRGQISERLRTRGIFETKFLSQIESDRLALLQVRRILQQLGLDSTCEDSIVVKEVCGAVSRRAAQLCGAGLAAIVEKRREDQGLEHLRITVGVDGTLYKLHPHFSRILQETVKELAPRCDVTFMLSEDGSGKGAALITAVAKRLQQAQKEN
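Assay system – recombinant HKDC1 (HK5) hexokinase enzyme, produced in-house · Input – HKDC1 at 5 µg/mL · Reagent – glucose plus 1 mM ATP as hexokinase substrates · Timing – 90 min reaction incubation at room temperature, dark · Measured by – G6PDH/diaphorase-coupled fluorescence, 1 mM NADP, 100 µM resazurin, 525/613 nm · Benchmarks – DMSO-enzyme wells negative, buffer-substituted wells positive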
T cell modulator: modulators of CD8 T cell-vesicle binding, primary screen, mouse 2C CD8+ T cells, flow cytometry. 2C CD8+ T cell-vesicle binding; stronger effect = lower value. response (vesicle binding), % at 7 µM. 330,000 tested, 0.068% active. AID 2052, 2009;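 active = response, share of CD8 T cells binding vesicles, and their 90th percentile fluorescence all below set limits, cut at about 80% in these data, passing the limit was not always enough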;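 also: values below 100% mean blocked vesicle binding to the CD8+ T cells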
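Benchmarks: naked versus QL9-loaded vesicles / Assay system: purified 2C TCR transgenic mouse naive CD8+ T cells / Technique: high-throughput flow cytometry with anti-B7-1 and anti-CD8 staining / Timing: Cell–vesicle co-incubation 1.5 h at 37 °C, staining 20 min on ice / Read-out: percent CD8+ FL2 mean versus row control / Probe or stimulus: QL9-loaded Drosophila micro-vesicles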
PKA-R1A act: activators of PKA-R1A holoenzyme, primary screen, biochemical, fluorescence polarization, Cy5-IP20, bovine R1A, mouse PKAc | PKA-R1A dissociation; scaled: DMSO 0%, 113 µM cGMP 100% | 340,000 tested, 0.083% active | activation, % at 11.4 µM;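 active = percent activation above the mean of all tested compounds plus 3 SD, cut at about 19% in these data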;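 also: higher means more PKAc released from R1A so a rise in polarization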
PKA-R2B activ: activators of PKA-R2B holoenzyme, primary screen, biochemical, fluorescence polarization, Cy5-IP20, human | PKA-R2B holoenzyme dissociation; R2B truncated from residue 108, S112A mutant; 0% DMSO only, 100% 113 µM cGMP | activation, % at 11.4 µM | 340,000 tested, 0.079% active | AID 504700, 2011;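 active = activation above a cutoff set at the mean over all compounds plus 3 SD, cut at about 18% in these data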;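 also: higher means more holoenzyme dissociation and a rise in polarization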
ATG4B inh: ATG4B protease inhibitors, primary screen, biochemical, fluorescence, uHTS. Cysteine protease ATG4B (Homo sapiens), Q9Y4P1. ATG4B cleavage of LC3-PLA2, NBD-HPC fluorescence, 1 h. inhibition, % at 8.33 µM. 340,000 tested, 0.51% active. AID 504462, 2011; in the data active = inhibition above about 40%
PfG6PD inh: PfG6PD enzyme inhibitors, primary screen, biochemical, fluorescence intensity, uHTS | AID 504690, 2011 | glucose-6-phosphate dehydrogenase-6-phosphogluconolactonase (Plasmodium falciparum 3D7) | 350,000 tested, 0.78% active | PfGluPho enzyme, NADPH resazurin-diaphorase fluorescence | inhibition, % at 20 µM;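 active = inhibition reaching at least a set limit at 20 µM in the primary screen, cut at about 59% in these data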;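 also: 0% = DMSO wells with substrate and 100% = DMSO wells lacking glucose-6-phosphate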
Numbers without * were called inactive. This is a sample that favours compounds with a hit; in the whole collection about 1.6% have one here.

What do the screens show for `CCNC(=S)NCc1ccc(F)cc1`?
HKDC1 inh: -6; T cell modulator: 281; PKA-R1A act: 13; PKA-R2B activ: 9; ATG4B inh: 5; PfG6PD inh: -26

Results for COc1ccccc1C(=O)NNC(=O)c1ccc(Br)o1 ?
HKDC1 inh: -2; T cell modulator: 285; PKA-R1A act: 2; PKA-R2B activ: 7; ATG4B inh: -5; PfG6PD inh: 19

Results for Cc1ccc(N2C(=O)CC(N3CCN(c4ccc(F)cc4)CC3)C2=O)c(C)c1 (stereo not drawn) ?
HKDC1 inh: 2; T cell modulator: 205; PKA-R1A act: 6; PKA-R2B activ: 5; ATG4B inh: -8; PfG6PD inh: 3

What do the screens show for `COC(=O)c1cccc(NC(=S)Nc2ccccc2Cl)c1`?
HKDC1 inh: 0; T cell modulator: 306; PKA-R1A act: 4; PKA-R2B activ: -5; ATG4B inh: 0; PfG6PD inh: -5

What do the screens show for `Cn1c2c(c(=O)n(C)c1=O)C(c1ccccc1F)C(C#N)=C(N)O2` (stereo not drawn)?
HKDC1 inh: 0; T cell modulator: 308; PKA-R1A act: -18; PKA-R2B activ: 1; ATG4B inh: 2; PfG6PD inh: -28

What do the screens show for `O=C(COC(=O)C1CC2C=CC1C2)NCc1ccc(F)cc1` (stereo not drawn)?
HKDC1 inh: 0; T cell modulator: 55*; PKA-R1A act: 5; PKA-R2B activ: -7; ATG4B inh: -3; PfG6PD inh: -1

How did COc1ccc2oc(=O)c(-c3csc(Nc4cccc(O)c4)n3)cc2c1 do in these assays?
HKDC1 inh: -11; T cell modulator: 0.0*; PKA-R1A act: -7; PKA-R2B activ: -19; ATG4B inh: 38; PfG6PD inh: 28

What do the screens show for `COC(=O)c1cc(NC(=O)c2ccccc2)c(=O)oc1C`?
HKDC1 inh: -2; T cell modulator: 142; PKA-R1A act: -16; PKA-R2B activ: 8; ATG4B inh: 1; PfG6PD inh: 3

Results for CC(=O)c1ccc(N2CCCC2)c(F)c1 ?
T cell modulator: 225

Results for Fc1ccc(-[n+]2nc(Nc3ccccc3)sc2-c2c(Cl)cccc2Cl)cc1 ?
HKDC1 inh: 2; T cell modulator: 470; PKA-R1A act: 0; PKA-R2B activ: -2; ATG4B inh: -1; PfG6PD inh: 64*

What do the screens show for `CC(=O)NC1Sc2ccccc2N=C1c1ccccc1` (stereo not drawn)?
HKDC1 inh: -6; T cell modulator: 483; PKA-R1A act: -11; PKA-R2B activ: 1; ATG4B inh: 6; PfG6PD inh: 63*

Results for O=C1CCC/C=C/C[C@H](CC(=O)N(CCO)Cc2ccccc2)C(=O)N[C@@H](Cc2ccccc2)CO1 ?
HKDC1 inh: -8; T cell modulator: 304; PKA-R1A act: 4; PKA-R2B activ: 8; ATG4B inh: -2; PfG6PD inh: 2

What do the screens show for `CCOc1ccc(S(=O)(=O)N2CCC(C(=O)OC(C)C(=O)NC3CCCCC3C)CC2)cc1` (stereo not drawn)?
HKDC1 inh: -4; T cell modulator: 0.0*; PKA-R1A act: -12; PKA-R2B activ: -8; ATG4B inh: -12; PfG6PD inh: -2

High-throughput results deposited in PubChem by several laboratories.
